Source: ChEMBL document CHEMBL3804775, “Development of a Potent, Specific CDK8 Kinase Inhibitor Which Phenocopies CDK8/19 Knockout Cells” (ACS Med Chem Lett, 2016)
Converted amounts (≈) assume the structure as drawn. The source made the active and inactive calls. The calls are words filed in the database; no cut-off is given here.

Key:
[1] = Antiproliferative activity against human HCT116 cells after 72 hrs by Celltiter-Glo reagent based assay in presence of 0.625% fetal bovine serum; type: functional, cell-based; conditions: HCT-116, 72 h
HCT-116 [2] = assay: Antiproliferative activity against CDK8 knockout human HCT116 cells after 72 hrs by Celltiter-Glo reagent based assay; type: functional, cell-based
Procedure, shortened: (§1)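 HCT-116 CDK8 knockout and CDK8/CDK19 double knockout clones, derived from wild-type HCT-116, were incubated alongside the parent line with varying concentrations of compound. Cell viability was read at 72 h to give growth-inhibition curves.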

[3] = Kinetic solubility in DMSO/phosphate buffered saline at pH 7.4 at 200 uM after 24 hrs by UHPLC based chemiluminescent nitrogen detection method; type: physicochemical; conditions: read-out: Kinetic_solubility
CDK8/Cyclin C = CDK8/Cyclin C (Homo sapiens, UniProt P49336); assay: Inhibition of full length human recombinant His-tagged CDK8/Cyclin C expressed in baculovirus expression system by fluorescence polarization assay
Sequence of CDK8/Cyclin C (P49336 whole entry): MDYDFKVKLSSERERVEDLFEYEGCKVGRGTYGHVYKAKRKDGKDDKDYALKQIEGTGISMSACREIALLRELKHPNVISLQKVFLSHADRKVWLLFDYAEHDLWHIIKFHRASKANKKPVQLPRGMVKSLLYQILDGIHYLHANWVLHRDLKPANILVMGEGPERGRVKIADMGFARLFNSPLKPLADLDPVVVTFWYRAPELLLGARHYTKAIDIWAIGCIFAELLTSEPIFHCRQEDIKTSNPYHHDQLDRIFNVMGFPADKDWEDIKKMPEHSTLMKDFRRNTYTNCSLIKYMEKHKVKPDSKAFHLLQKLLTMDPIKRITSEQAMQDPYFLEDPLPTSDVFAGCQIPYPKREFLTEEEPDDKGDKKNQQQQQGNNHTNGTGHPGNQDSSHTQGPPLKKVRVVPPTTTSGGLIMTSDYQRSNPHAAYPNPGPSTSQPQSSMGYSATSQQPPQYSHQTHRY
Sequence of CDK8/Cyclin C (P24863 whole entry, further chain): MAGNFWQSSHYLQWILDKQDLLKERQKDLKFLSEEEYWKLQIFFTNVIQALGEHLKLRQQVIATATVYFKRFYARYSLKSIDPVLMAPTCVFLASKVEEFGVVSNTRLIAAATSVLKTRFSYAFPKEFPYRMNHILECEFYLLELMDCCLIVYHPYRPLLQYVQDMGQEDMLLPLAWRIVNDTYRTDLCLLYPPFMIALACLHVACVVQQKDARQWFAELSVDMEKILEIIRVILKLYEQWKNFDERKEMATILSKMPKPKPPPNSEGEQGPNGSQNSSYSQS

[4] = Ratio of EC50 for antiproliferative activity against human HCT116 cells after 72 hrs by Celltiter-Glo reagent based assay to IC50 for inhibition of full length human recombinant His-tagged CDK8/Cyclin C expressed in baculovirus expression system by fluorescence polarization assay; design: species or system HCT-116
[5] = Plasma protein binding in human; type: ADME, cell-free; conditions: read-out: PPB (converted)
[6] = Antiproliferative activity against human HCT116 cells after 72 hrs by Celltiter-Glo reagent based assay in presence of 10% fetal bovine serum; type: functional, cell-based; conditions: HCT-116, 72 h
[7] = Plasma protein binding in rat; type: ADME, cell-free; conditions: read-out: PPB (converted)
[8] = Plasma protein binding in mouse; type: ADME, cell-free; conditions: read-out: PPB (converted)
CDK9/cyclin T1 = CDK9/cyclin T1 (Homo sapiens, UniProt P50750); assay: Inhibition of full length human recombinant His-tagged CDK9/Cyclin T expressed in baculovirus expression system using Cdk7/9tide as substrate by adapta assay
Sequence of CDK9/cyclin T1 (O60563 whole entry): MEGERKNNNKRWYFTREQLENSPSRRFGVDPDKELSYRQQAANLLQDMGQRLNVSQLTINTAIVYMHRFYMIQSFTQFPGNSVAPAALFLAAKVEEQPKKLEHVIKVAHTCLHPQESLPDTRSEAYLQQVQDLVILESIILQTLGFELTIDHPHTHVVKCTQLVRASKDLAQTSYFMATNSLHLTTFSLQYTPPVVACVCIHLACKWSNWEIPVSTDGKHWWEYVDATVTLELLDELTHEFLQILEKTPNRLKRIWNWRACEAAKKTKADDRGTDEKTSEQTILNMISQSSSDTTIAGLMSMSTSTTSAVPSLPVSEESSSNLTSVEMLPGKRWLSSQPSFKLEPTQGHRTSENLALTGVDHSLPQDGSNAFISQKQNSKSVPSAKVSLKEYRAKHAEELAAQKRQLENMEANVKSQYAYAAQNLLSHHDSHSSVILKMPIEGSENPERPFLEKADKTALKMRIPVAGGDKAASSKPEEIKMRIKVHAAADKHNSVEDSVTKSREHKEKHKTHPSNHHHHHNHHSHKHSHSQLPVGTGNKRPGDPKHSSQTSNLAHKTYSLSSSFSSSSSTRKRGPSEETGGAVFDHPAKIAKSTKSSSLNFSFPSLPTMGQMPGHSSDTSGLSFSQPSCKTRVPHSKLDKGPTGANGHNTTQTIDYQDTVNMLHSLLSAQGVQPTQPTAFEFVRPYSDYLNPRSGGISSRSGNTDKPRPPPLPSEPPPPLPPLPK
Sequence of CDK9/cyclin T1 (P50750 whole entry): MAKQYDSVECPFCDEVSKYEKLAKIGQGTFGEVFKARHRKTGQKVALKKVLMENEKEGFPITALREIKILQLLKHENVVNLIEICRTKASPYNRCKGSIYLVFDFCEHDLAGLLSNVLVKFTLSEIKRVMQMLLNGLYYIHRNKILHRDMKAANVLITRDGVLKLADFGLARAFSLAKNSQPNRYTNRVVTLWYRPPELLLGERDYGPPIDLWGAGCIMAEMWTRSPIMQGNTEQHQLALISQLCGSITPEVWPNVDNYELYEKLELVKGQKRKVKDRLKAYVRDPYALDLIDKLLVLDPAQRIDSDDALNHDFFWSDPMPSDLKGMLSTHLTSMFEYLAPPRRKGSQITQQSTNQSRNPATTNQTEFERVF

HCT-116 [9] = assay: Antiproliferative activity against CDK8/CDK19 double knockout human HCT116 cells after 72 hrs by Celltiter-Glo reagent based assay; type: functional, cell-based; procedure, shortened: as §1
[10] = Permeability from apical to basolateral side in MDCK cells; type: ADME, cell-based, Canis lupus familiaris; conditions: dog, read-out: permeability
[11] = target: PAS domain-containing serine/threonine-protein kinase (Homo sapiens) (UniProt Q96RG2); assay: Inhibition of human recombinant GST-tagged PASK (879 to 1323 residues) expressed in baculovirus expression system at 0.1 uM relative to control
Sequence of PAS domain-containing serine/threonine-protein kinase (Homo sapiens) (Q96RG2 whole entry, the tested form may be a part): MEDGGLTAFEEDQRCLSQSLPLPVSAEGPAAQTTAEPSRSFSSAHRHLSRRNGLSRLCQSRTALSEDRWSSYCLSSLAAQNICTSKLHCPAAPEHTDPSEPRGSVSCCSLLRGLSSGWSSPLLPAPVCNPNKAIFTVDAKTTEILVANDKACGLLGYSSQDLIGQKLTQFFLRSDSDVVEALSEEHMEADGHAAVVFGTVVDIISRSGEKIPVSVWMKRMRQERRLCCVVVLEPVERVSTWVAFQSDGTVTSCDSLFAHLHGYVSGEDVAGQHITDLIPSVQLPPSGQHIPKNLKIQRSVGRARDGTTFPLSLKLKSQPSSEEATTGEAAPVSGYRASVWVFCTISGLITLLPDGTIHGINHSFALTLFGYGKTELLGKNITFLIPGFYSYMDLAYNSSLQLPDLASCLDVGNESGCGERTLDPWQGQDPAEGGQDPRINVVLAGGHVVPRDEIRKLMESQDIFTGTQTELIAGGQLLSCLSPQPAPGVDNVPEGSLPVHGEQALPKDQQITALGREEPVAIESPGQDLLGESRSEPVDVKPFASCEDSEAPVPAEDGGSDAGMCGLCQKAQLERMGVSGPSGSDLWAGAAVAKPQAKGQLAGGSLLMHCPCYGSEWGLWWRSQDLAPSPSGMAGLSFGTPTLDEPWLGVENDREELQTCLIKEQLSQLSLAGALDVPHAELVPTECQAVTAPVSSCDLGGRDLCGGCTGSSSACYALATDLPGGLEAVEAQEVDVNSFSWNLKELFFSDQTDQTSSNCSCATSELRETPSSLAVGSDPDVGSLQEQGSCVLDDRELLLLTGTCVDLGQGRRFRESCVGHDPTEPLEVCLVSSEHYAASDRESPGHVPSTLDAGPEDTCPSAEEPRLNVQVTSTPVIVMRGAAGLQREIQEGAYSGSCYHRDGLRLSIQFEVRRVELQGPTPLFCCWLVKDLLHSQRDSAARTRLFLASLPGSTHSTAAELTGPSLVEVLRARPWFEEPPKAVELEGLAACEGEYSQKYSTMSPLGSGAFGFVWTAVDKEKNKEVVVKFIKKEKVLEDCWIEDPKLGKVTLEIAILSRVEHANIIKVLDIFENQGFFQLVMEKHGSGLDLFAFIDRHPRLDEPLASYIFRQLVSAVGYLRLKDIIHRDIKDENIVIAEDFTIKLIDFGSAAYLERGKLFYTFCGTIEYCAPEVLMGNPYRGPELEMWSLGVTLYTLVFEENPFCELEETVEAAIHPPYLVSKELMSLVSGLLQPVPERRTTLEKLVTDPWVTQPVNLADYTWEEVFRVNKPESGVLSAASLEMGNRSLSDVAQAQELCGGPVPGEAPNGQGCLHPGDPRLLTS
Procedure, shortened: (§2)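 Single-point kinase selectivity screen at 0.1 μM compound across a panel of 52 kinases, recorded as percent inhibition for each kinase.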

[12] = target: T1, Homeodomain-interacting protein kinase 4 (Homo sapiens) (UniProt Q8NE63); assay: Inhibition of full length human recombinant N-terminal GST-tagged HIPK4 expressed in baculovirus expression system using Ser/Thr peptide 18 substrate at 0.1 uM by Z-Lyte assay relative to control
T1 sequence (whole entry): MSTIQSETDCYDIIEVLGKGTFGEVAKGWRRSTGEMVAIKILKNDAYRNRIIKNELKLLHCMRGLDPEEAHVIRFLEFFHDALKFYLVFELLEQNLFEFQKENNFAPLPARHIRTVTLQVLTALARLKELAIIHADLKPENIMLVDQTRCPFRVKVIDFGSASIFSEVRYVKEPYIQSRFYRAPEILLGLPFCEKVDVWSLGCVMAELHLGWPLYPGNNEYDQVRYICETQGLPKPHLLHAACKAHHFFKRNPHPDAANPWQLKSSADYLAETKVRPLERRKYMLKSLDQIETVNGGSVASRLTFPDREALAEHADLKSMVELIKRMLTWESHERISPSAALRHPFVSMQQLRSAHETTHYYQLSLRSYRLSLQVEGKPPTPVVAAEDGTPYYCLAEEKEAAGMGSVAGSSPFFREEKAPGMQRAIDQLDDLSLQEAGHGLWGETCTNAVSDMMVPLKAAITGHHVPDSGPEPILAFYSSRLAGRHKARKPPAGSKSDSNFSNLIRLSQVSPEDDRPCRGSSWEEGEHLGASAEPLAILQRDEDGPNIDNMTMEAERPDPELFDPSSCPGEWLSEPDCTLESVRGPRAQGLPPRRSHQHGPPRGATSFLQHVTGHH
Procedure, shortened: (§3)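 Single-concentration screen at 0.1 μM within a 52-kinase selectivity panel, with percent inhibition reported for each kinase.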

[13] = target: Serine/threonine-protein kinase Nek4 (Homo sapiens) (UniProt P51957); assay: Inhibition of full length human recombinant GST-tagged NEK4 expressed in baculovirus expression system using Ser/Thr peptide 17 substrate at 0.1 uM by Z-Lyte assay relative to control; procedure, shortened: as §2
Sequence of Serine/threonine-protein kinase Nek4 (Homo sapiens) (P51957 whole entry, looked up): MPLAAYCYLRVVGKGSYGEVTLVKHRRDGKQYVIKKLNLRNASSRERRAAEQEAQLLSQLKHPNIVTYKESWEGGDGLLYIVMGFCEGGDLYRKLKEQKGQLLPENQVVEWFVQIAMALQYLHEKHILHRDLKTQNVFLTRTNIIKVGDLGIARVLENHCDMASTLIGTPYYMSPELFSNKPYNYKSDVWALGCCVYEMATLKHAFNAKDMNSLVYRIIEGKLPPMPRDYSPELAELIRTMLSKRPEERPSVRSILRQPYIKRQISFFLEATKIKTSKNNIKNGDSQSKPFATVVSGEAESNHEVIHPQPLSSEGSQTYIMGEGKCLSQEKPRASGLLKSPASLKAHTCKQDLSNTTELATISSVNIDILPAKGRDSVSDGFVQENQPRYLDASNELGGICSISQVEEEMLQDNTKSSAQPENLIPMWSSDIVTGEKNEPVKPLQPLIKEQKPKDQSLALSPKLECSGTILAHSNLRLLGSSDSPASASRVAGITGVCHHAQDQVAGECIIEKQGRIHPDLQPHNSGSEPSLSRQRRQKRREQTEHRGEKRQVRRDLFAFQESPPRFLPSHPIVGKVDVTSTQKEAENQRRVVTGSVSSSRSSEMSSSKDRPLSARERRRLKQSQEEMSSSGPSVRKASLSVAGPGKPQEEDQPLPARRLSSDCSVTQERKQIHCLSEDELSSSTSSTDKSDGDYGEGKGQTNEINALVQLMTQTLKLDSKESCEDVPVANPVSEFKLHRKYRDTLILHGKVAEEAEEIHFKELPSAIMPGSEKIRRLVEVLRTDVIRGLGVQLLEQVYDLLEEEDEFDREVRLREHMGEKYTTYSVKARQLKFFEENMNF

[14] = target: CDK9/cyclin T1 (Homo sapiens) (UniProt O60563+P50750); assay: Inhibition of full length human recombinant His-tagged CDK9/Cyclin T expressed in baculovirus expression system using Cdk7/9tide as substrate at 0.1 uM by adapta assay relative to control; procedure, shortened: as §2
[15] = target: Glycogen synthase kinase-3 alpha (Homo sapiens) (UniProt P49840); assay: Inhibition of recombinant GSK3alpha (unknown origin) at 0.1 uM relative to control; procedure, shortened: as §3
Sequence of Glycogen synthase kinase-3 alpha (Homo sapiens) (P49840 2-483 limits assumed): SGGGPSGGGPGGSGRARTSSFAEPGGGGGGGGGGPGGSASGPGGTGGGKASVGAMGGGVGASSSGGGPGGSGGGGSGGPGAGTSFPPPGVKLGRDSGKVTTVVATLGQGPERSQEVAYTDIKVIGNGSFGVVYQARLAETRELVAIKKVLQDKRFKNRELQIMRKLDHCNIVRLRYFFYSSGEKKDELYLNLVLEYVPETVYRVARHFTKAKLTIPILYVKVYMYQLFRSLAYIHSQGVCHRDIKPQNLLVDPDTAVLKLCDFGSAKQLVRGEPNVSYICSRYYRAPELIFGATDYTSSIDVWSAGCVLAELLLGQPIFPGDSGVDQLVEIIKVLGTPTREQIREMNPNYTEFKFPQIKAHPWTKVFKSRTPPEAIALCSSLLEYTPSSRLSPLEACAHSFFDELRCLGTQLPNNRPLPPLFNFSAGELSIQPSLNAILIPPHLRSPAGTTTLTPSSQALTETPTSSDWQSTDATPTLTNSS

Compound	solubility kinetic at 24 h, 200 µM [3] [µM]	IC50 (CDK8/Cyclin C) [nM]	fraction unbound [5]	fraction unbound [7]	fraction unbound [8]	Papp A→B [10] [×10⁻⁶ cm/s]	other results
CC(C)NC(=O)c1cc2c(Oc3ccc(Cl)cc3)cncc2s1	–	100	–	–	–	–	–
Clc1ccc(Oc2cncc3sc(-c4nnn[nH]4)cc23)cc1	–	1.1	–	–	–	11	EC50 [1]: > 10000 nM; EC50 [6]: > 10000 nM
CCC(=O)c1cc2c(Oc3ccc(Cl)cc3)cncc2s1	–	29	< 0.001	< 0.001	< 0.001	–	–
CC(=O)Nc1ccc(Oc2cncc3sc(-c4nnn[nH]4)cc23)cc1	–	2	–	–	–	0.8	–
CC(=O)Nc1ccc(Oc2cncc3sc(C(N)=O)cc23)cc1	18 (≈ 5.89 µg/mL)	29	0.09	0.152	0.204	–	–
Cc1ccc(Oc2cncc3sc(-c4nn[nH]n4)cc23)cc1	–	1.6	–	–	–	12	EC50 [1]: > 10000 nM; EC50 [6]: > 10000 nM
O=C(NC1CC1)c1cc2c(Oc3ccc(Cl)cc3)cncc2s1	–	24	0.008	0.007	0.009	–	–
c1ccc(Oc2cncc3sc(-c4nn[nH]n4)cc23)cc1	–	8.3	–	–	–	4.1	–
N#Cc1ccc(Oc2cncc3sc(-c4nnn[nH]4)cc23)cc1	–	1	–	–	–	2.5	EC50 [1]: > 10000 nM; EC50 [6]: > 10000 nM
COc1ccc(Oc2cncc3sc(C(N)=O)cc23)cc1	10 (≈ 3 µg/mL)	25	0.064	0.06	0.098	–	–
Fc1ccc(Oc2cncc3sc(-c4nnn[nH]4)cc23)cc1	–	5.5	–	–	–	9.1	–
CN1CC[C@H](c2c(O)cc(O)c3c(=O)cc(-c4ccccc4Cl)oc23)[C@H](O)C1 [ALVOCIDIB]	–	–	–	–	–	–	EC50 [6]: 34 nM
NC(=O)c1ccc(Oc2cncc3sc(-c4nnn[nH]4)cc23)cc1	–	4.4	–	–	–	0.7	–
Cc1ncc(Oc2ccc(Cl)cc2)c2cc(C(N)=O)sc12	10 (≈ 3.19 µg/mL)	8	0.007	0.008	0.012	–	EC50 [1]: 8700 nM; Ratio [4]: 1000; EC50 [6]: > 10000 nM

Second part, led by results:

solubility kinetic at 24 h, 200 µM [3] [µM]	IC50 (CDK8/Cyclin C) [nM]	fraction unbound [5]	fraction unbound [7]	fraction unbound [8]	Papp A→B [10] [×10⁻⁶ cm/s]	Compound	other results
5.5 (≈ 1.76 µg/mL)	1.5	0.0187	0.023	0.041	–	NC(=O)c1cc2c(Oc3ccc(Cl)cc3)cnc(N)c2s1	EC50 [1]: 5400 nM; Activity (HCT-116 [2]): Active; Ratio [4]: 1000; EC50 [6]: 6700 nM; IC50 (CDK9/cyclin T1): 1100 nM; Activity (HCT-116 [9]): Active
–	0.7	–	–	–	24	Ic1ccc(Oc2cncc3sc(-c4nn[nH]n4)cc23)cc1	inhibition [11]: > 50%; inhibition [12]: > 80%; inhibition [13]: > 30%; inhibition [14]: > 30%; inhibition [15]: > 80%
8 (≈ 2.36 µg/mL)	5.1	0.153	0.127	0.109	–	N#Cc1ccc(Oc2cncc3sc(C(N)=O)cc23)cc1	–
< 1	12	0.021	0.032	0.028	–	NC(=O)c1cc2c(Oc3ccc(OC(F)(F)F)cc3)cncc2s1	EC50 [1]: > 10000 nM; EC50 [6]: > 10000 nM
–	32	0.003	0.002	0.003	–	CC(=O)c1cc2c(Oc3ccc(Cl)cc3)cncc2s1	–
–	2.8	0.002	0.003	0.003	–	O=C(O)c1cc2c(Oc3ccc(Cl)cc3)cncc2s1	EC50 [1]: > 10000 nM; EC50 [6]: > 10000 nM
< 1	11	–	–	–	–	NC(=O)c1cc2c(Oc3ccc(Cl)cc3)cnc(Cl)c2s1	–
7 (≈ 2.19 µg/mL)	21	0.227	0.232	0.217	–	NC(=O)c1ccc(Oc2cncc3sc(C(N)=O)cc23)cc1	–
< 1	16	–	–	–	–	NC(=O)c1cc2c(Oc3ccc(Cl)cc3)cnc(F)c2s1	–
–	5.3	0.002	0.001	0.002	–	CNC(=O)c1cc2c(Oc3ccc(I)cc3)cncc2s1	–
–	62	–	–	–	–	COC(=O)c1cc2c(Oc3ccc(Cl)cc3)cncc2s1	–
–	16	–	–	–	–	CCNC(=O)c1cc2c(Oc3ccc(Cl)cc3)cncc2s1	–
–	3	–	–	–	1.9	NC(=O)c1ccc(-c2ccc(Oc3cncc4sc(-c5nn[nH]n5)cc34)cc2)cc1	inhibition [11]: > 80%; inhibition [12]: > 80%; inhibition [13]: > 80%; inhibition [14]: > 50%; inhibition [15]: > 80%
–	8.2	0.015	0.01	0.023	–	CNC(=O)c1cc2c(Oc3ccc(Cl)cc3)cncc2s1	–
–	59	–	–	–	–	O=C(c1cc2c(Oc3ccc(Cl)cc3)cncc2s1)C1CC1	–
–	75	–	–	–	–	CN(C)C(=O)c1cc2c(Oc3ccc(Cl)cc3)cncc2s1	–
6.3 (≈ 1.92 µg/mL)	6.2	–	–	–	–	NC(=O)c1cc2c(Oc3ccc(Cl)cc3)cncc2s1	IC50 (CDK9/cyclin T1): 2200 nM
–	1.1	–	–	–	24	FC(F)(F)Oc1ccc(Oc2cncc3sc(-c4nnn[nH]4)cc23)cc1	EC50 [1]: > 10000 nM; EC50 [6]: > 10000 nM
< 1	6	0.028	0.041	0.039	–	Cc1ccc(Oc2cncc3sc(C(N)=O)cc23)cc1	–
